# From ChEMBL document CHEMBL2057126, “Discovery of new inhibitors of Cdc25B dual specificity phosphatases by structure-based virtual screening” (J Med Chem, 2012)
# Activity calls are given as the source filed them. The calls are words filed in the database; no cut-off is given here.
# Experiments:
# [1] = Inhibition of Cdc25; parameters: species or system Homo sapiens
# MCF7 [2] = experiment: Cell cycle arrest in human MCF7 cells assessed as accumulation at S phase at 200 uM after 24 hrs by propidium iodide staining-based flow cytometry (reference value: 9.35%); format: functional
# [3] = target: T1, M-phase inducer phosphatase 1 (Homo sapiens, UniProt P30304); experiment: Inhibition of recombinant phosphatase activity of Cdc25A catalytic domain expressed in Escherichia coli BL21(DE3) using OMFP as substrate by Lineweaver-Burk plot analysis
# T1 sequence (P30304 whole entry): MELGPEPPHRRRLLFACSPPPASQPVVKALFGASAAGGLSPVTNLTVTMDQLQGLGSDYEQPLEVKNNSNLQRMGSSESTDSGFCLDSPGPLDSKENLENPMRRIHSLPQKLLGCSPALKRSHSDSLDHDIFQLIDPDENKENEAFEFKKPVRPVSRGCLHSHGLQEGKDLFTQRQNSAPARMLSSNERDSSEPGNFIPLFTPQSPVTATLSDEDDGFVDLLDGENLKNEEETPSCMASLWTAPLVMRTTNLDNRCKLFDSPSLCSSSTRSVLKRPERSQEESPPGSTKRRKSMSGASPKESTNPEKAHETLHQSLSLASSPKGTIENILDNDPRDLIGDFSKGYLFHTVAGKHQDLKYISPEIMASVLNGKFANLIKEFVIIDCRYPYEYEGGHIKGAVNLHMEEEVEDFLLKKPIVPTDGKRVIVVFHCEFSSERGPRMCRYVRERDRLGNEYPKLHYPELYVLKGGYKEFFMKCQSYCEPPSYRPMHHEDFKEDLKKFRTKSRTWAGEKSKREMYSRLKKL
# Method in brief: (§1)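 Purified recombinant Cdc25A catalytic domain; phosphatase activity measured as OMFP hydrolysis versus inhibitor concentration to derive IC50, with Ki calculated from kinetic measurements. Results are averages ± SD of three determinations.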
# [4] = target: T2, M-phase inducer phosphatase 2 (Homo sapiens) (UniProt P30305); conditions: K562, 200 uM
# T2 sequence (whole entry): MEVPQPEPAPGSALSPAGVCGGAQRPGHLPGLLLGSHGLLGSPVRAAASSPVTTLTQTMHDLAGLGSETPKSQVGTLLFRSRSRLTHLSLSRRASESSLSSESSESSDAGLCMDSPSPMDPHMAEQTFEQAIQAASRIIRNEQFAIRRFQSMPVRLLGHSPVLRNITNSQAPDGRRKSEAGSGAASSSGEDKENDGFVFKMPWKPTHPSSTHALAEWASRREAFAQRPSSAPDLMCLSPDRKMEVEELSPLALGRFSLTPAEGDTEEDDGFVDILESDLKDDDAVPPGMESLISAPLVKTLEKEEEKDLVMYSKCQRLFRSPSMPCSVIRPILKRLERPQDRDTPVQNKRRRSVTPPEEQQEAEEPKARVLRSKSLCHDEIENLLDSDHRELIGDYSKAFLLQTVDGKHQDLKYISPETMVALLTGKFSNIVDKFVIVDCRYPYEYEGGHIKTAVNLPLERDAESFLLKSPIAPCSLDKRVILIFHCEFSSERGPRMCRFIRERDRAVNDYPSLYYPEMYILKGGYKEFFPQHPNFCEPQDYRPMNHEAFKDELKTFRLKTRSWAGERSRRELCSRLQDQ
# MCF7 [5] = experiment: Growth inhibition against human MCF7 cells expressing Cdc25A-C assessed as cell viability at 200 uM after 72 hrs by MTS assay; format: functional, cell-based
# Method in brief: (§2)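 MCF-7 breast, PC-3 prostate and K562 leukaemia cells treated 72 h with inhibitor or DMSO vehicle control, then cell viability measured. Values are mean ± SD of three experiments; significance by Student's t test, p ≤ 0.05.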
# MCF7 [6] = experiment: Cell cycle arrest in human MCF7 cells assessed as accumulation at G1 phase at 200 uM after 24 hrs by propidium iodide staining-based flow cytometry (reference value: 81.3 +/- 0.01%); format: functional
# [7] = target: T2, M-phase inducer phosphatase 2 (Homo sapiens); experiment: (§3) Inhibition of recombinant phosphatase activity of Cdc25B catalytic domain expressed in Escherichia coli BL21(DE3) using OMFP as substrate by spectrofluorimetric analysis
# [8] = target: T3, M-phase inducer phosphatase 2 (Homo sapiens, UniProt P30305); experiment: as §3
# T3 sequence (P30305 whole entry): T2 sequence (whole entry)
# MCF7 [9] = experiment: Cell cycle arrest in human MCF7 cells assessed as accumulation at G1 phase at 200 uM after 48 hrs by propidium iodide staining-based flow cytometry (reference value: 64.5 +/- 0.02%); format: functional
# [10] = target: T2, M-phase inducer phosphatase 2 (Homo sapiens); experiment: Inhibition of recombinant phosphatase activity of Cdc25B catalytic domain expressed in Escherichia coli BL21(DE3) using OMFP as substrate at 100 uM after 15 mins by fluorimetric assay
# MCF7 [11] = experiment: Cell cycle arrest in human MCF7 cells assessed as accumulation at S phase at 200 uM after 48 hrs by propidium iodide staining-based flow cytometry (reference value: 14.5 +/- 0.01%); format: functional
# MCF7 [12] = experiment: Cell cycle arrest in human MCF7 cells assessed as accumulation at G2/M phase at 200 uM after 24 hrs by propidium iodide staining-based flow cytometry (reference value: 9.4 +/- 0.04%); format: functional
# [13] = target: T3, M-phase inducer phosphatase 2; experiment: Competitive inhibition of recombinant phosphatase activity of Cdc25B catalytic domain expressed in Escherichia coli BL21(DE3) using OMFP as substrate by Lineweaver-Burk plot analysis
# [14] = target: T4, M-phase inducer phosphatase 1 (Homo sapiens) (UniProt P30304); experiment: Inhibition of recombinant phosphatase activity of Cdc25A catalytic domain expressed in Escherichia coli BL21(DE3) using OMFP as substrate at 100 uM after 15 mins by fluorimetric assay
# T4 sequence (whole entry): T1 sequence (P30304 whole entry)
# MCF7 [15] = experiment: Cell cycle arrest in human MCF7 cells assessed as accumulation at G2/M phase at 200 uM after 48 hrs by propidium iodide staining-based flow cytometry (reference value: 21 +/- 0.04%); format: functional
# K562 [16] = experiment: Growth inhibition against human K562 cells expressing Cdc25A-C assessed as cell viability at 200 uM after 72 hrs by MTS assay; format: functional, cell-based; method in brief: as §2
# [17] = target: T5, M-phase inducer phosphatase 3 (Homo sapiens) (UniProt P30307); experiment: Inhibition of recombinant phosphatase activity of Cdc25C catalytic domain expressed in Escherichia coli BL21(DE3) using OMFP as substrate at 100 uM after 15 mins by fluorimetric assay
# T5 sequence (whole entry): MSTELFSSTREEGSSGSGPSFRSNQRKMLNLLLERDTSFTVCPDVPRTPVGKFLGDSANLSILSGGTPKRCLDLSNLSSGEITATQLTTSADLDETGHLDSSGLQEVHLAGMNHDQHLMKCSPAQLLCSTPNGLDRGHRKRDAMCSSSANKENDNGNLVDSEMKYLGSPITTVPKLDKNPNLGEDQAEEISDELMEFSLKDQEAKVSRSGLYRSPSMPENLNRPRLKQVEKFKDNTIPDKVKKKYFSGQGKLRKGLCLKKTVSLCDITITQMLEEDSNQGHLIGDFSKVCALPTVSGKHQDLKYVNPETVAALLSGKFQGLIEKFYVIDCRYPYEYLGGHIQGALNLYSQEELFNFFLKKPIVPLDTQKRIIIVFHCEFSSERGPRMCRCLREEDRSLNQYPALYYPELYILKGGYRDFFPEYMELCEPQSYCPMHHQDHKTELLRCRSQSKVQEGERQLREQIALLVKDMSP
# PC-3 [18] = experiment: Growth inhibition against human PC3 cells expressing Cdc25A-C assessed as cell viability at 200 uM after 72 hrs by MTS assay; format: functional, cell-based; method in brief: as §2
# [19] = target: T1, M-phase inducer phosphatase 1; experiment: Inhibition of recombinant phosphatase activity of Cdc25A catalytic domain expressed in Escherichia coli BL21(DE3) using OMFP as substrate by spectrofluorimetric analysis; method in brief: as §1
# MCF7 [20] = experiment: Cell cycle arrest in human MCF7 cells assessed as accumulation at G1 phase at 20 uM after 48 hrs by propidium iodide staining-based flow cytometry (reference value: 64.5 +/- 0.02%); format: functional
# PC-3 [21] = experiment: Increase of ROS level in human PC3 cells expressing Cdc25A-C using H2DCFDA at 20 uM after 30 mins by flow cytometry; format: functional, cell-based
# K562 [22] = experiment: Increase of ROS level in human K562 cells expressing Cdc25A-C using H2DCFDA at 20 uM after 30 mins by flow cytometry; format: functional, cell-based
# MCF7 [23] = experiment: Cell cycle arrest in human MCF7 cells assessed as accumulation at G1 phase at 20 uM after 24 hrs by propidium iodide staining-based flow cytometry (reference value: 81.3 +/- 0.01%); format: functional
# MCF7 [24] = experiment: Growth inhibition against human MCF7 cells expressing Cdc25A-C assessed as cell viability at 20 uM after 72 hrs by MTS assay; format: functional, cell-based; method in brief: as §2
# MCF7 [25] = experiment: Cell cycle arrest in human MCF7 cells assessed as accumulation at S phase at 20 uM after 48 hrs by propidium iodide staining-based flow cytometry (reference value: 14.5 +/- 0.01%); format: functional
# MCF7 [26] = experiment: Cell cycle arrest in human MCF7 cells assessed as accumulation at G2/M phase at 20 uM after 24 hrs by propidium iodide staining-based flow cytometry (reference value: 9.4 +/- 0.04%); format: functional
# PC-3 [27] = experiment: Growth inhibition against human PC3 cells expressing Cdc25A-C assessed as cell viability at 20 uM after 72 hrs by MTS assay; format: functional, cell-based; method in brief: as §2
# [28] = target: T2, M-phase inducer phosphatase 2 (Homo sapiens); experiment: Reversible inhibition of recombinant phosphatase activity of Cdc25B catalytic domain expressed in Escherichia coli BL21(DE3) assessed as residual activity of enzyme measured after 10 fold dilution at 100 uM preincubated for 20 mins
# Method in brief: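 Cdc25B (0.5 μg) preincubated 20 min at room temperature with 100 μM inhibitor or DMSO vehicle, then diluted 10-fold. Residual phosphatase activity was read after adding OMFP substrate and expressed as percent of the untreated control. Mean ± SD of three determinations.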
# PC-3 [29] = experiment: Increase of ROS level in human PC3 cells expressing Cdc25A-C using H2DCFDA at 20 uM after 30 mins by flow cytometry in presence of DTT; format: functional, cell-based
# [30] = target: T2, M-phase inducer phosphatase 2 (Homo sapiens); conditions: 400 uM
# MCF7 [31] = experiment: Cell cycle arrest in human MCF7 cells assessed as accumulation at S phase at 20 uM after 24 hrs by propidium iodide staining-based flow cytometry (reference value: 9.35%); format: functional
# K562 [32] = experiment: Growth inhibition against human K562 cells expressing Cdc25A-C assessed as cell viability at 20 uM after 72 hrs by MTS assay; format: functional, cell-based; method in brief: as §2
# MCF7 [33] = experiment: Cell cycle arrest in human MCF7 cells assessed as accumulation at G2/M phase at 20 uM after 48 hrs by propidium iodide staining-based flow cytometry (reference value: 21 +/- 0.04%); format: functional
# K562 [34] = experiment: Increase of ROS level in human K562 cells expressing Cdc25A-C using H2DCFDA at 20 uM after 30 mins by flow cytometry in presence of DTT; format: functional, cell-based
# [35] = target: T2, M-phase inducer phosphatase 2 (Homo sapiens); conditions: K562, 20 uM
smiles,measurement,setting,value
Cc1nc2c(s1)C(=O)C=C(NCCCN(C)CCCNC1=CC(=O)c3nc(-c4cc(F)ccc4F)oc3C1=O)C2=O,IC50,[1],0.02 µM
O=C(O)c1ccc(C(=O)c2ccccc2C(=O)O)cc1C(=O)O,Activity,MCF7 [2],14.1%
same,Ki,[3],2.3 µM
same,inhibition,[4],Active
same,growth inhibition (GI),MCF7 [5],Active
same,Activity,MCF7 [6],59.1%
same,inhibition,[7],Dose-dependent effect
same,IC50,[8],17.5 µM
same,Activity,MCF7 [9],97%
same,inhibition,[10],80%
same,Activity,MCF7 [11],1.6%
same,Activity,MCF7 [12],26.6%
same,Ki,[13],5.3 µM
same,inhibition,[14],80%
same,Activity,MCF7 [15],1.4%
same,growth inhibition (GI),K562 [16],Active
same,inhibition,[17],63%
same,growth inhibition (GI),PC-3 [18],Active
same,IC50,[19],6 µM
O=C(O)CCc1c2ccc(=O)c(O)c-2oc2c(O)c(O)ccc12,Activity,MCF7 [20],92.8%
same,Activity,PC-3 [21],Active
same,Activity,K562 [22],Active
same,Activity,MCF7 [23],68.8%
same,growth inhibition (GI),MCF7 [24],Active
same,Activity,MCF7 [25],2.6%
same,Activity,MCF7 [26],18.1%
same,growth inhibition (GI),PC-3 [27],Active
same,inhibition,[28],Active
same,Activity,PC-3 [29],inactive
same,inhibition,[30],Active
same,inhibition,[7],Dose-dependent effect
same,Activity,MCF7 [31],13.1%
same,growth inhibition (GI),K562 [32],Active
same,Activity,MCF7 [33],4.6%
same,inhibition,[10],99%
same,Activity,K562 [34],inactive
same,inhibition,[14],100%
same,inhibition,[17],99%
same,inhibition,[35],Active
